Calls of active or inactive are those of the source. No cut-off for these calls is given here. Where a SMILES comes first, the peptide text is derived from it. [ ]: non-standard residue; d: D form. Oic = O=C(O)[C@@H]1C[C@@H]2CCCC[C@@H]2N1; d2Nal = N[C@H](Cc1ccc2ccccc2c1)C(=O)O; Hyp = O=C(O)[C@@H]1C[C@@H](O)CN1; dTic = O=C(O)[C@H]1Cc2ccccc2CN1; 2Thi = N[C@@H](Cc1cccs1)C(=O)O
Legend:
Type in all cases: functional, tissue-based
B1 bradykinin receptor = target: T1, B1 bradykinin receptor (Rattus norvegicus, UniProt P97583); test: Antagonistic activity against Bradykinin receptor B1 of rat ileum longitudinal smooth muscle.; settings: for Kb: read-out: pA2 (converted)
T1 sequence (P97583 whole entry): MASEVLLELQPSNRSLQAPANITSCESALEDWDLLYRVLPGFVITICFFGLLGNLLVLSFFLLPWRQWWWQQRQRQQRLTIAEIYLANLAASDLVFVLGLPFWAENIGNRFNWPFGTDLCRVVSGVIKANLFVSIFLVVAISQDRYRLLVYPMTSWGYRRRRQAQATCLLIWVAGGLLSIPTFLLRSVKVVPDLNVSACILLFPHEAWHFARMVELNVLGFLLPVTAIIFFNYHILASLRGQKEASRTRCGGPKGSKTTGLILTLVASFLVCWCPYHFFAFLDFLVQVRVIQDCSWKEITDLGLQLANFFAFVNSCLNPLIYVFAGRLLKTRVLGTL
In short: (§1)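 Rat ileum longitudinal muscle-myenteric plexus strips in oxygenated (95% O2/5% CO2) Krebs with indomethacin, guanethidine (3 μM each), chlorpheniramine, atropine (1 μM each). Cumulative desArg9-BK curves with thiorphan, bestatin, captopril (1 μM each); antagonist given 15 min before repeat curve at 1–10 μM. Contraction read-out; pA2 (dose ratio 2), mean ± SE of 4–15 experiments.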

B2 bradykinin receptor = target: T2, B2 bradykinin receptor (Cavia porcellus, UniProt O70526); test: (§2) Antagonistic activity against Bradykinin receptor B2 of guinea pig ileum longitudinal smooth muscle.; settings: for Kb: read-out: pA2 (converted)
T2 sequence (O70526 whole entry): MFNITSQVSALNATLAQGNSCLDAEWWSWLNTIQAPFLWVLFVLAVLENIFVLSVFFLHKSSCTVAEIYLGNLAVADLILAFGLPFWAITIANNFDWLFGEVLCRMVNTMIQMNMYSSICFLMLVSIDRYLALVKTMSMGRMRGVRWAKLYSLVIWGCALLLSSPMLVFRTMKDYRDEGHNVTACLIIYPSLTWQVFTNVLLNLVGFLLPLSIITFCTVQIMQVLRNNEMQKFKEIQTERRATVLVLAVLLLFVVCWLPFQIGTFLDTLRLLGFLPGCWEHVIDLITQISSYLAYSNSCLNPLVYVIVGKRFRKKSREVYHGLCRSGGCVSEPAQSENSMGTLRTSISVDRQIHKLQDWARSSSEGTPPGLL
In short: as §1, with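 “Guinea pig” for “Rat”, “BK” for “desArg9-BK”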

[1] = target: T3, B2 bradykinin receptor (Cavia porcellus) (UniProt O70526); test: as §2
T3 sequence (whole entry): T2 sequence (O70526 whole entry)
In short: as §1, with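 “Guinea pig” for “Rat”, “BK” for “desArg9-BK”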

## NCCCC[C@H](NC(=O)[C@@H](N)CCCCN)C(=O)N[C@@H](CCCN=C(N)N)C(=O)N1CCC[C@H]1C(=O)N1C[C@H](O)C[C@H]1C(=O)NCC(=O)N[C@H](C(=O)N[C@@H](CO)C(=O)N[C@@H](C(=O)N1[C@H](C(=O)O)C[C@@H]2CCCC[C@@H]21)C1Cc2ccccc2C1)C1Cc2ccccc2C1
B1 bradykinin receptor
  Kb: 7.94 nM
B2 bradykinin receptor
  Kb: 3160 nM

## NC(N)=NCCC[C@@H](N)C(=O)N[C@@H](CCCN=C(N)N)C(=O)NC1(C(=O)N[C@@H](CO)C(=O)N2Cc3ccccc3C[C@@H]2C(=O)N2[C@H](C(=O)O)C[C@@H]3CCCC[C@@H]32)CCCCCCCC1
B1 bradykinin receptor
  Kb: 6310 nM
[1]
  pA2: inactive

## CC[C@H](C)[C@H](NC(=O)[C@@H](Cc1ccc2ccccc2c1)NC(=O)[C@H](CO)NC(=O)CCCCCCCCCCNC(=O)[C@H](CCCN=C(N)N)NC(=O)[C@H](CCCCN)NC(C)=O)C(=O)O
B1 bradykinin receptor
  Kb: 100 nM
B2 bradykinin receptor
  Kb: 1260 nM

## NC(N)=NCCC[C@@H](N)C(=O)N[C@@H](CCCN=C(N)N)C(=O)NC1(C(=O)N[C@@H](CO)C(=O)N2Cc3ccccc3C[C@@H]2C(=O)N2[C@H](C(=O)O)C[C@@H]3CCCC[C@@H]32)CCCCCC1
B1 bradykinin receptor
  Kb: 1260 nM
[1]
  pA2: inactive

## NC(N)=NCCC[C@@H](N)C(=O)N[C@@H](CCCN=C(N)N)C(=O)NCCCCCCCCCCC(=O)N[C@@H](CO)C(=O)N[C@@H](C(=O)N1[C@H](C(=O)N[C@@H](CCCN=C(N)N)C(=O)O)C[C@@H]2CCCC[C@@H]21)C1Cc2ccccc2C1
B1 bradykinin receptor
  Kb: 10000 nM
B2 bradykinin receptor
  Kb: 794 nM

## NC(N)=NCCC[C@@H](N)C(=O)N[C@@H](CCCN=C(N)N)C(=O)NCCCCCCCC(=O)N[C@@H](CO)C(=O)N1Cc2ccccc2C[C@@H]1C(=O)N1[C@H](C(=O)O)C[C@@H]2CCCC[C@@H]21
B1 bradykinin receptor
  Kb: 3980 nM
[1]
  pA2: inactive

## NC(N)=NCCC[C@@H](N)C(=O)N[C@@H](CCCN=C(N)N)C(=O)N1CCC[C@H]1C(=O)N1C[C@H](O)C[C@H]1C(=O)NCC(=O)N[C@H](C(=O)N[C@@H](CO)C(=O)N[C@@H](C(=O)N1[C@H](C(=O)N[C@@H](CCCN=C(N)N)C(=O)O)C[C@@H]2CCCC[C@@H]21)C1Cc2ccccc2C1)C1Cc2ccccc2C1
B1 bradykinin receptor
  Kb: 20 nM
B2 bradykinin receptor
  Kb: 6.31 nM

## NCCCCC(N)C(=O)N[C@@H](CCCN=C(N)N)C(=O)NCCCCCCCCCCC(=O)N[C@@H](CO)C(=O)N1Cc2ccccc2C[C@@H]1C(=O)N1[C@H](C(=O)O)C[C@@H]2CCCC[C@@H]21 (stereo in doubt)
B1 bradykinin receptor
  Kb: 1000 nM
[1]
  pA2: inactive

## NC(N)=NCCC[C@@H](N)C(=O)N[C@@H](CCCN=C(N)N)C(=O)NCCCC(=O)NC1(C(=O)NCCCC(=O)N[C@@H](CO)C(=O)N2Cc3ccccc3C[C@@H]2C(=O)N2[C@H](C(=O)O)C[C@@H]3CCCC[C@@H]32)CCCCCC1
B1 bradykinin receptor
  Kb: 2000 nM
B2 bradykinin receptor
  Kb: > 10000 nM

## NCCCC[C@H](NC(=O)[C@@H](N)CCCCN)C(=O)N[C@@H](CCCN=C(N)N)C(=O)NCCCCCCCCCCC(=O)N[C@@H](CO)C(=O)N1Cc2ccccc2C[C@@H]1C(=O)N1[C@H](C(=O)O)C[C@@H]2CCCC[C@@H]21
B1 bradykinin receptor
  Kb: 794 nM
[1]
  pA2: inactive

## NC(N)=NCCC[C@@H](N)C(=O)N[C@@H](CCCN=C(N)N)C(=O)NCC(=O)NC1(C(=O)NCC(=O)N[C@@H](CO)C(=O)N2Cc3ccccc3C[C@@H]2C(=O)N2[C@H](C(=O)O)C[C@@H]3CCCC[C@@H]32)CCCCCC1
B1 bradykinin receptor
  Kb: 6310 nM
[1]
  pA2: inactive

## NC(N)=NCCC[C@@H](N)C(=O)N[C@@H](CCCN=C(N)N)C(=O)NC1(C(=O)N[C@@H](CO)C(=O)N2Cc3ccccc3C[C@@H]2C(=O)N2[C@H](C(=O)O)C[C@@H]3CCCC[C@@H]32)CCCCC1
B1 bradykinin receptor
  Kb: 10000 nM
[1]
  pA2: inactive

## NCCCC[C@H](NC(=O)[C@@H](N)CCCCN)C(=O)N[C@@H](CCCN=C(N)N)C(=O)NCCCCCCCCCCC(=O)N[C@@H](CO)C(=O)N[C@@H](C(=O)N1[C@@H](C(=O)O)C[C@@H]2CCCC[C@@H]21)C1Cc2ccccc2C1
B1 bradykinin receptor
  pA2: 6.3
B2 bradykinin receptor
  pA2: 5.5

## NC(N)=NCCC[C@@H](N)C(=O)N[C@@H](CCCN=C(N)N)C(=O)NCCCCCCCCCCC(=O)N[C@@H](CO)C(=O)N[C@@H](C(=O)N1[C@@H](C(=O)O)C[C@H]2CCCC[C@H]21)C1Cc2ccccc2C1
B1 bradykinin receptor
  pA2: 6.3
B2 bradykinin receptor
  pA2: 6

## NC(N)=NCCC[C@@H](N)C(=O)N[C@@H](CCCN=C(N)N)C(=O)NCCCCCCCCCCC(=O)N[C@@H](CO)C(=O)N1Cc2ccccc2C[C@@H]1C(=O)N1[C@H](C(=O)O)C[C@@H]2CCCC[C@@H]21
B1 bradykinin receptor
  Kb: 79.4 nM
[1]
  pA2: inactive

## N=C(N)NCCC[C@@H](N)C(=O)N[C@@H](CCCNC(=N)N)C(=O)N1CCC[C@H]1C(=O)N1C[C@H](O)C[C@H]1C(=O)NCC(=O)N[C@@H](Cc1cccs1)C(=O)N[C@@H](CO)C(=O)N1Cc2ccccc2C[C@@H]1C(=O)N1[C@H](C(=O)O)C[C@@H]2CCCC[C@@H]21 (H-[dR]RP[Hyp]G[2Thi]S[dTic][Oic]-OH)
B1 bradykinin receptor
  Kb: 158 nM
B2 bradykinin receptor
  Kb: 2000 nM

## NC(N)=NCCC[C@@H](N)C(=O)N[C@@H](CCCN=C(N)N)C(=O)NCCC(=O)NC1(C(=O)NCCC(=O)N[C@@H](CO)C(=O)N2Cc3ccccc3C[C@@H]2C(=O)N2[C@H](C(=O)O)C[C@@H]3CCCC[C@@H]32)CCCCCC1
B1 bradykinin receptor
  Kb: 2510 nM
[1]
  pA2: inactive

## CC(=O)N[C@@H](CCCCN)C(=O)N[C@@H](CCCN=C(N)N)C(=O)NCCCCCCCCCCC(=O)N[C@@H](CO)C(=O)N1Cc2ccccc2C[C@@H]1C(=O)N1[C@H](C(=O)O)C[C@@H]2CCCC[C@@H]21
B1 bradykinin receptor
  Kb: 251 nM
[1]
  pA2: inactive

## NC(N)=NCCC[C@@H](N)C(=O)N[C@@H](CCCN=C(N)N)C(=O)NCCCCCCCCCCCC(=O)N[C@@H](CO)C(=O)N1Cc2ccccc2C[C@@H]1C(=O)N1[C@H](C(=O)O)C[C@@H]2CCCC[C@@H]21
B1 bradykinin receptor
  Kb: 100 nM
B2 bradykinin receptor
  Kb: 3980 nM

## NC(N)=NCCC[C@@H](N)C(=O)N[C@@H](CCCN=C(N)N)C(=O)NCCCCCC(=O)N[C@@H](CO)C(=O)N1Cc2ccccc2C[C@@H]1C(=O)N1[C@H](C(=O)O)C[C@@H]2CCCC[C@@H]21
B1 bradykinin receptor
  Kb: 2000 nM
[1]
  pA2: inactive

## NC(N)=NCCC[C@@H](N)C(=O)N[C@@H](CCCN=C(N)N)C(=O)NC1(C(=O)N[C@@H](CO)C(=O)N2Cc3ccccc3C[C@@H]2C(=O)N2[C@H](C(=O)O)C[C@@H]3CCCC[C@@H]32)CCCCCCC1
B1 bradykinin receptor
  Kb: 3160 nM
B2 bradykinin receptor
  Kb: > 10000 nM

## CC[C@H](C)[C@H](NC(=O)[C@@H](Cc1ccc2ccccc2c1)NC(=O)[C@H](CO)NC(=O)[C@H](Cc1ccccc1)NC(=O)CNC(=O)[C@@H]1CCCN1C(=O)[C@@H]1CCCN1C(=O)[C@H](CCCN=C(N)N)NC(=O)[C@H](CCCCN)NC(C)=O)C(=O)O (Ac-KRPPGFS[d2Nal]I-OH)
B1 bradykinin receptor
  Kb: 63.1 nM
B2 bradykinin receptor
  Kb: 1000 nM
